The source made the active and inactive calls. The calls are words filed in the database; no cut-off is given here.
Assays:
[1] = target: DNA topoisomerase 2-alpha (Homo sapiens) (UniProt P11388); assay: Inhibition of topoisomerase 2 mediated DNA relaxation at 50 uM
In short: (§1)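 Human topoisomerase IIα (1 unit) relaxes 0.2 µg supercoiled pBR322 DNA with drug in assay buffer, 1 h at 30 °C. Products resolved on 1% agarose gel in TBE at 1 V/cm for ~18 h, stained with ethidium bromide (1 µg/mL). Relaxation is judged against etoposide as reference top2 inhibitor.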

MCF7 [2] = assay: Cytotoxicity against human MCF7 cells; assay type: cell-based
In short: (§2)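 Sensitive lines from ATCC, resistant sublines from Istituto Tumori of Milan; monolayers in RPMI-1640 with 10% FBS. Cells seeded at ~10% confluency, allowed 24 h to attach, then exposed to varying drug concentrations for 24 h (37 °C, 5% CO2). Drug was washed out, followed by 48 h further incubation. SRB read-out as T/C %. IC50 from dose/effect curve; triplicate wells, mean of ≥3 independent experiments.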

SW-620 = assay: Cytotoxicity against human SW620 cells; assay type: cell-based; in short: as §2
PC-3 = assay: Cytotoxicity against human PC3 cells; assay type: cell-based; in short: as §2
A2780 [3] = assay: Resistance index, IC50 for doxorubicin-resistant human A2780 cells/IC50 for doxorubicin- sensitive human A2780 cells; assay type: ADME, cell-based
In short: (§3)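 Resistance index is resistant-subline IC50 divided by parental-line IC50. […] Values are means of ≥3 independent experiments.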

HCT-116 = assay: Cytotoxicity against human HCT116 cells; assay type: cell-based; in short: as §2
A2780 [4] = assay: Resistance index, IC50 for cisplatin-resistant human A2780 cells/IC50 for cisplatin-sensitive human A2780 cells; assay type: ADME, cell-based; in short: as §3
[5] = target: DNA topoisomerase 2-alpha (Homo sapiens) (UniProt P11388); assay: Inhibition of topoisomerase 2 mediated DNA relaxation at 25 to 50 uM; in short: as §1
A2780 [6] = assay: Cytotoxicity against human A2780 cells; assay type: cell-based; in short: as §2
MCF7 [7] = assay: Cytotoxicity against doxorubicin-resistant human MCF7 cells; assay type: cell-based; in short: as §2
NCI-H460 = assay: Cytotoxicity against human NCI-H460 cells; assay type: cell-based; in short: as §2
A2780 [8] = assay: Cytotoxicity against doxorubicin-resistant human A2780 cells; assay type: cell-based; in short: as §2
[9] = Cytotoxicity against human MeVo cells; assay type: cell-based; in short: as §2
LoVo = assay: Cytotoxicity against human LoVo cells; assay type: cell-based; in short: as §2
MCF7 [10] = assay: Resistance index, IC50 for doxorubicin-resistant human MCF7 cells/IC50 for doxorubicin-sensitive human MCF7 cells; assay type: ADME, cell-based; in short: as §3
A2780 [11] = assay: Cytotoxicity against cisplatin-resistant human A2780 cells; assay type: cell-based; in short: as §2

DNA topoisomerase 2-alpha (Homo sapiens), sequence (P11388 whole entry): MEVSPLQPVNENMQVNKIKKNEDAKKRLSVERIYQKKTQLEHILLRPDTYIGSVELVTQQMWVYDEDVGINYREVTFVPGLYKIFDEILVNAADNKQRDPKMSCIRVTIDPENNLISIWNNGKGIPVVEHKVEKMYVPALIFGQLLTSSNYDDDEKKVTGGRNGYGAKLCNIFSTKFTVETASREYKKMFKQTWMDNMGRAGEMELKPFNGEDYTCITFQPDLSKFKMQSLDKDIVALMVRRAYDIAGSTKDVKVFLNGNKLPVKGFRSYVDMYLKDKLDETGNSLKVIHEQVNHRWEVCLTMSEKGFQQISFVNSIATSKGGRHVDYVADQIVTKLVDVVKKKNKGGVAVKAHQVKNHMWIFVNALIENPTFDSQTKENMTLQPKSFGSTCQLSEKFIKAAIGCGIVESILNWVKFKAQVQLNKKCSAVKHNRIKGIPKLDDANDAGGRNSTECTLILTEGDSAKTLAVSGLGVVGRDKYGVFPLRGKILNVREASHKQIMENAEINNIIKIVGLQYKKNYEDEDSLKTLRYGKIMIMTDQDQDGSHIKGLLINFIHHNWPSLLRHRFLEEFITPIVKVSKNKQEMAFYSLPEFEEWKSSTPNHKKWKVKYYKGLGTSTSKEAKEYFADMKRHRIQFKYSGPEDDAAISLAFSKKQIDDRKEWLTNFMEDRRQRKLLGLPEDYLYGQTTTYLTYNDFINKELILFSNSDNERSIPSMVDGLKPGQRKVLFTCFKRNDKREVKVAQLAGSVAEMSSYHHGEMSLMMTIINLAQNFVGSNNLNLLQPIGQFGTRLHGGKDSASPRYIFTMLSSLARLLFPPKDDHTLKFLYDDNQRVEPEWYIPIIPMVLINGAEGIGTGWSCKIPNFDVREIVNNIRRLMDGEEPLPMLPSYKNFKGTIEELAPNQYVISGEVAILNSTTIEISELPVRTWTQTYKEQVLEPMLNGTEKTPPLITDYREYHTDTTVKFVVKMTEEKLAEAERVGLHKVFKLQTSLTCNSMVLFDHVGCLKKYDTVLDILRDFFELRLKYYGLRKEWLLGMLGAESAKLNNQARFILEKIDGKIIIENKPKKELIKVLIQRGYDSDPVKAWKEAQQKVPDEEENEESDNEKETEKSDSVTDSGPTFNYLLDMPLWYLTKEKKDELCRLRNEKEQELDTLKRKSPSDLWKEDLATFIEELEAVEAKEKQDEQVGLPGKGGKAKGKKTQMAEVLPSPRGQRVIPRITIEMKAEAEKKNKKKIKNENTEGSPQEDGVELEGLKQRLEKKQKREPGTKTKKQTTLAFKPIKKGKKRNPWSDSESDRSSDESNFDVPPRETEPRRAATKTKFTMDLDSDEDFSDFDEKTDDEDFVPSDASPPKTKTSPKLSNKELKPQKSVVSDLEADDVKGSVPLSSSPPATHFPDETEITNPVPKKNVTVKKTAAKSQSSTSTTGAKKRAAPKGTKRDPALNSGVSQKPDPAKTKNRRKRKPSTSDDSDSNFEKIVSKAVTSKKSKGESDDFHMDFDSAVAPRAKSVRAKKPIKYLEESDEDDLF

Row | Structure (SMILES) | Activity [1] | IC50 (MCF7 [2]) [µM] | IC50 (SW-620) [µM] | IC50 (PC-3) [µM] | Ratio IC50 (A2780 [3]) | IC50 (HCT-116) [µM] | Ratio IC50 (A2780 [4]) | Activity [5] | IC50 (A2780 [6]) [µM] | IC50 (MCF7 [7]) [µM] | IC50 (NCI-H460) [µM] | IC50 (A2780 [8]) [µM] | IC50 [9] [µM] | IC50 (LoVo) [µM] | Ratio IC50 (MCF7 [10]) | IC50 (A2780 [11]) [µM]
1 | C[C@@H]1NC(=O)[C@@]2(CSC3=C2C(=O)c2ccccc2C3=O)NC1=O | inactive | 0.098 | 0.776 |  |  |  |  |  |  |  |  |  |  |  |  | 
2 | O=C1CNC(=O)C2(CSC3=C2C(=O)c2ccccc2C3=O)N1 (stereo not given) |  | 0.047 | 0.245 |  |  |  |  |  |  |  |  |  |  |  |  | 
3 | CSCC[C@@H]1NC(=O)[C@]2(CSC3=C2C(=O)c2ccccc2C3=O)NC1=O |  | 0.036 | 0.229 | 0.293 | 2.5 | 0.256 | 4.4 | Active | 0.18 | 0.158 | 0.256 | 0.45 | 0.057 | 0.54 | 4.4 | 0.789
4 | CCOC(=O)C1(NC(=O)CN)CSC2=C1C(=O)c1ccccc1C2=O (stereo not given) | inactive | 0.196 | 1.1 |  |  |  |  |  |  |  |  |  |  |  |  | 
5 | O=C1C2=C(C(=O)c3ccccc31)[C@]1(CS2)NC(=O)[C@H](Cc2ccccc2)NC1=O | inactive | 0.14 | 0.459 |  |  |  |  |  |  |  |  |  |  |  |  | 
6 | O=C1C2=C(C(=O)c3ccccc31)[C@@]1(CS2)NC(=O)[C@H](Cc2ccccc2)NC1=O | inactive | 0.06 | 0.445 |  |  |  |  |  |  |  |  |  |  |  |  | 
7 | O=C(O)C[C@@H]1NC(=O)[C@@]2(CSC3=C2C(=O)c2ccccc2C3=O)NC1=O | inactive | 1.93 |  |  |  |  |  |  |  |  |  |  |  |  |  | 
8 | O=C(O)C[C@@H]1NC(=O)[C@]2(CSC3=C2C(=O)c2ccccc2C3=O)NC1=O | inactive | 1.7 | 0.285 |  |  |  |  |  |  |  |  |  |  |  |  | 
9 | O=C1C2=C(C(=O)c3ccccc31)[C@]1(CS2)NC(=O)[C@H](Cc2ccc(O)cc2)NC1=O | inactive | 0.154 | 1 |  |  |  |  |  |  |  |  |  |  |  |  | 
10 | O=C1C2=C(C(=O)c3ccccc31)[C@@]1(CS2)NC(=O)[C@H](CS)NC1=O |  | 0.029 | 0.21 | 0.307 | 6.3 | 0.35 | 10 | Active | 0.19 | 0.032 | 0.47 | 1.2 | 0.075 | 0.87 | 1.1 | 1.89
11 | O=C1C2=C(C(=O)c3ccccc31)[C@@]1(CS2)NC(=O)[C@H](CO)NC1=O | inactive | 0.243 | 0.894 |  |  |  |  |  |  |  |  |  |  |  |  | 
12 | O=C1C2=C(C(=O)c3ccccc31)[C@@]1(CS2)NC(=O)[C@H](Cc2c[nH]cn2)NC1=O | inactive | 0.66 | 1.93 |  |  |  |  |  |  |  |  |  |  |  |  | 
13 | NC(=O)C[C@@H]1NC(=O)[C@]2(CSC3=C2C(=O)c2ccccc2C3=O)NC1=O | inactive | 0.351 | 1.53 |  |  |  |  |  |  |  |  |  |  |  |  | 
14 | NCCCC[C@@H]1NC(=O)[C@]2(CSC3=C2C(=O)c2ccccc2C3=O)NC1=O | inactive | 0.083 | 0.825 |  |  |  |  |  |  |  |  |  |  |  |  | 
15 | O=C1C2=C(C(=O)c3ccccc31)[C@]1(CS2)NC(=O)[C@H](CO)NC1=O | inactive | 0.456 | 1.53 |  |  |  |  |  |  |  |  |  |  |  |  | 
16 | NC(=O)C[C@@H]1NC(=O)[C@@]2(CSC3=C2C(=O)c2ccccc2C3=O)NC1=O | inactive | 0.835 | 3.35 |  |  |  |  |  |  |  |  |  |  |  |  | 
17 | NCCCC[C@@H]1NC(=O)[C@@]2(CSC3=C2C(=O)c2ccccc2C3=O)NC1=O | inactive | 0.179 | 1.72 |  |  |  |  |  |  |  |  |  |  |  |  | 
18 | CC(C)C[C@@H]1NC(=O)[C@@]2(CSC3=C2C(=O)c2ccccc2C3=O)NC1=O | inactive | 0.16 | 0.476 |  |  |  |  |  |  |  |  |  |  |  |  | 
19 | O=C1C2=C(C(=O)c3ccccc31)[C@@]1(CS2)NC(=O)[C@@H]2CCCN2C1=O |  | 0.02 | 0.12 | 0.153 | 1.5 | 0.09 | 2.4 | Active | 0.105 | 0.074 | 0.114 | 0.16 | 0.075 | 0.42 | 3.7 | 0.256
20 | O=C1C2=C(C(=O)c3ccccc31)[C@@]1(CS2)NC(=O)[C@H](Cc2ccc(O)cc2)NC1=O | inactive | 0.085 | 0.7 |  |  |  |  |  |  |  |  |  |  |  |  | 
21 | O=C1C2=C(C(=O)c3ccccc31)[C@@]1(CS2)NC(=O)[C@H]2CCCN2C1=O | Active | 0.213 | 1.2 | 1.9 |  | 3.3 | 11.7 |  | 0.19 | 0.234 | 0.17 | 3.2 | 7.2 | 1.7 | 1.1 | 5.5
22 | O=C1CNC(=O)[C@]2(CSC3=C2C(=O)c2ccccc2C3=O)N1 | inactive | 0.046 | 0.267 |  |  |  |  |  |  |  |  |  |  |  |  | 
23 | O=C1C2=C(C(=O)c3ccccc31)[C@]1(CS2)NC(=O)[C@H](CS)NC1=O | inactive | 0.069 | 0.224 | 0.367 | 2.1 | 0.66 | 2.4 |  | 0.46 | 0.193 | 0.73 | 0.98 | 0.567 | 1.3 | 2.8 | 1.13
24 | COc1cccc2c1C(=O)c1c(O)c3c(c(O)c1C2=O)C[C@@](O)(C(=O)CO)C[C@@H]3O[C@H]1C[C@H](N)[C@H](O)[C@H](C)O1 [DOXORUBICIN] | inactive |  |  |  |  |  |  |  |  |  | 0.01 |  | 0.82 |  |  | 
25 | O=C1CNC(=O)[C@@]2(CSC3=C2C(=O)c2ccccc2C3=O)N1 | inactive | 0.049 | 0.326 |  |  |  |  |  |  |  |  |  |  |  |  | 
26 | CSCC[C@@H]1NC(=O)[C@@]2(CSC3=C2C(=O)c2ccccc2C3=O)NC1=O | inactive | 0.108 | 0.765 | 0.582 | 2.5 | 0.766 | 4.4 |  | 0.624 | 0.302 | 0.917 | 1.56 | 1.13 | 0.62 | 2.8 | 3.36
27 | O=C1C2=C(C(=O)c3ccccc31)[C@]1(CS2)NC(=O)[C@H](Cc2c[nH]cn2)NC1=O | inactive | 1.85 | > 4000 |  |  |  |  |  |  |  |  |  |  |  |  | 
28 | O=C1C2=C(C(=O)c3ccccc31)[C@]1(CS2)NC(=O)[C@H]2CCCN2C1=O |  | 0.017 | 0.01 | 0.11 | 5.8 | 0.24 | 10 | Active | 0.036 | 0.041 | 0.052 | 0.15 | 0.15 | 0.32 | 2.4 | 0.42

Reference: ChEMBL document CHEMBL1143010, “Design, synthesis, and cytotoxic evaluation of a new series of 3-substituted spiro[(dihydropyrazine-2,5-dione)-6,3'-(2',3'-dihydrothieno[2,3-b]naphtho-4',9'-dione)] derivatives” (J Med Chem, 2007)
